Experimental data collected from several papers.
Each line is one published result; the experiments were not run side by side.
Observed: metabolic stability
Sample: liver microsomes

Compound | host | tested at | time | pH | compound remaining
CCCn1nc(C(=O)N2CCCCC2)c2c1CCC(NCc1ccc(N3CCCCC3)cc1)C2 (centres unmarked) | mouse | 10 µM | 1 h | – | 47%
CC[C@H](C)C(=O)O[C@H]1C[C@@H](C)C=C2C=C[C@H](C)[C@H](CC[C@@H]3C[C@@H](O)CC(=O)O3)[C@H]21 | mouse | 1 µM | 5 min | pH 7.4 | 0.85%
Cc1ccc2c(c1)nc(CCc1cccc3cccnc13)n2-c1ccccc1 | rat | 1.5 µM | 30 min | – | 0.13%
CCCn1nc(C(=O)N2CCCCC2)c2c1CCC(N1CCc3ccccc3C1)C2 (centres unmarked) | mouse | 10 µM | 1 h | – | < 25%
Cc1ccc2c(c1)nc(/C=C/c1cccc3cccnc13)n2-c1ccccc1 | rat | 1.5 µM | 0 h | – | 100%
O=S(=O)(c1cccc2cccnc12)N1CC(c2nc(-c3ccc(F)cc3)no2)C1 | mouse | – | 10 min | – | 74%
Cc1ncsc1-c1ccc(CNC(=O)[C@@H]2C[C@@H](O)CN2C(=O)[C@@H](NC(=O)CCCCCCCCCCNC(=O)O[C@H]2C[C@@H](C)C=C3C=C[C@H](C)[C@H](CC[C@@H]4C[C@@H](O)CC(=O)O4)[C@H]32)C(C)(C)C)cc1 | mouse | 1 µM | 45 min | pH 7.4 | 1.42%
N#Cc1ccc(C[C@H](NC(=O)Nc2ccc(F)cc2)C(=O)NCC2(c3ccc(OC(F)(F)F)cc3)CC2)cc1 | rat | 10 µM | 30 min | pH 7.4 | > 80%
CCCn1nc(C(=O)N2CCCCC2)c2c1CCC(N(C)Cc1ccc(F)cc1)C2 (centres unmarked) | mouse | 10 µM | 1 h | – | 0%
CS(=O)(=O)c1ccc(-c2cnc(N)c(-c3ccc(C(F)(F)F)nc3)c2)cc1 | male rat | 1 µM | 30 min | – | 97%
[O-][S+](CCN1CCCN(CC(O)Cc2ccccc2)CC1)C(c1ccc(F)cc1)c1ccc(F)cc1 (centres unmarked) | rat | 10 µM | 1 h | pH 7.4 | 0%
